The record followed here is PubChem BioAssay AID463111 (Johns Hopkins Ion Channel Center, 2010).

The campaign covered roughly 310,000 compounds. About 2,800 (0.9%) were called active.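 How the source made its calls: active means B-score of the integrated calcium signal more than 4 SD below the library mean, with starting fluorescence not abnormally high; inactive means the rest.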 Shown is part of a subset that was picked to be rich in actives.

This experiment can be described thus: RGS4 potentiators or activators, primary screen, cell-based, HEK293 M3R inducible RGS4, calcium flux (AID 463111).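 On B-score: negative B-score means reduced calcium response which marks RGS4 activation or potentiation.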 As to conditions: HEK293 M3R/inducible RGS4, carbachol calcium flux Fluo4, at 10 µM; hits give low values. Summed up: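 Reagent: ECmax carbachol challenge; Test system: M3R-expressing HEK293 line, RGS4 induced by doxycycline; Schedule: overnight RGS4 induction, 30 min dye load 37 °C, 20 min compound RT; Detection: calcium dye Fluo4 fluorescence; Read-out: Agonist-evoked peak-minus-minimum fluorescence over baseline, integrated ratio, B score.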
On the technique in general: A change in cytosolic calcium serves as a functional read-out for many receptors and channels.
Consider `Cc1cccc(C)c1NC(=O)C1(C)c2cccc[n+]2CC(=O)N1Cc1cccs1` (centres undefined), for which the B-score result is “inactive”. Consider `CCOc1ccc2[nH]c(=O)c(CN(Cc3nnnn3CCc3ccccc3)CC3CCCO3)cc2c1` (centres undefined), for which the B-score entry was “inactive”.

As to `COc1ccc(Cc2nnc(SCC(=O)Nc3ccc(C)c(Cl)c3)[nH]c2=O)cc1`, the B-score entry was “inactive”. The value for `O=C(c1cc2ccccc2o1)N1CCN(Cc2ccccc2)CC1` was “inactive”; that for `CCCCCCC(O)(CCN1CCCCC1)c1ccccc1` (centres undefined) was “inactive”; that for `CCCN1C2=C(C(=O)CCC2)C(c2ccc(O)c(Br)c2)C2=C1CCCC2=O` was “inactive”. The value for `C[C@@H](C(=O)N1CCNCC1)n1cc(CCC(=O)O)nn1` was “inactive”; that for `CC(C)c1ccccc1OCC(O)CN(CC(O)COc1cccc2ccccc12)C(C)C` (centres undefined) was -10 (active); that for `CS(=O)(=O)Nc1ccc(C2=NN(S(C)(=O)=O)C(c3cccs3)C2)cc1` (centres undefined) was “inactive”. On to `CCSc1nc(=S)n(CC)c(C)c1C(C)=O`, for which the B-score result was “inactive”.

In the case of `O=C(COC(=O)/C=C/c1ccc(S(=O)(=O)N2CCCCCC2)cc1)NCc1ccccc1Cl`, the B-score entry is “inactive”. Consider `Cn1c(N)c(C(=O)COC(=O)c2cnc(Cl)c(Cl)c2)c(=O)n(C)c1=O`, for which the B-score entry was “inactive”.

In the case of `CC(C)(C)NCCCOc1ccc(Cl)cc1C(C)(C)C`, the B-score result is “inactive”. The value for `Cc1ccccc1-c1nc(CS(=O)(=O)CC(=O)N2CCc3ccccc3C2)c(C)o1` was “inactive”. The value for `c1ccc(-c2cc3c(NCC4COc5ccccc5O4)ncnc3s2)cc1` (centres undefined) was “inactive”; that for `COc1ccc(/C(C)=N\NC(=O)c2ccc(-c3ccccc3)cc2)c(F)c1` was “inactive”. For `CN(C)C(CNC(=O)c1cccc(S(=O)(=O)Nc2ccc(Br)cc2)c1)c1ccco1` (centres undefined), the B-score entry was “inactive”. On to `CC(C)[C@H](NC(=O)c1ccc(F)cc1)C(=O)OCC(=O)NC(=O)c1cccn1C`, for which the B-score result is “inactive”. The value for `CC1=CCC2C(=O)N(c3cccc(C(=O)NC(C)c4ccccc4)c3)C(=O)C2C1` (centres undefined) was “inactive”; that for `O=C(c1cccs1)C1C(c2ccc(Br)cc2)NC(=S)NC1(O)C(F)(F)F` (centres undefined) was -11.1 (active). Then `O=C(Oc1ccc([N+](=O)[O-])cc1)c1ccc(Cl)c(S(=O)(=O)N2CCCCC2)c1`, with “inactive”; and `COCCn1c(SCC(=O)Nc2nc(C)cs2)nnc1C(C)C`, with “inactive”. In the case of `COc1ccc(-c2cc(C(=O)N(C)Cc3ccccc3)c3ccccc3n2)cc1`, the B-score is -8.16 (active).

For the compound `COc1ccc(/C=C(/NC(=O)c2ccc(C)cc2)c2nc3ccccc3[nH]2)cc1OC`, the B-score entry was “inactive”. Turning to `COc1ccc(Cl)cc1NS(=O)(=O)c1cccc(C(=O)NCC2CCCO2)c1` (centres undefined), the B-score entry is “inactive”. The value for `COc1ccc(N2CCN(S(=O)(=O)c3ccc4c(c3)N(C(C)=O)CCO4)CC2)cc1` was “inactive”. Then `COc1ccc(N2CCN(C(=O)C3CCN(C(=O)c4ccccc4Cl)CC3)CC2)cc1`, with “inactive”. The value for `CC(=O)c1ccc(S(=O)(=O)Nc2ccc(C(=O)NCC(c3ccccc3)N(C)C)cc2)cc1` (centres undefined) was “inactive”; that for `Cc1nc(N2CCN(c3ccccn3)CC2)c2c(C)c(C(=O)Nc3ccc(F)c(Cl)c3)sc2n1` was “inactive”.

Regarding `OC1CCCN(c2ncnc3c2nnn3Cc2c(F)cccc2Cl)C1` (centres undefined), the B-score entry was “inactive”. Then `CCOc1cc(/C=N/NC(=O)c2ccc(CSc3nncn3C)cc2)ccc1OCC(=O)N1CCOCC1`, with “inactive”; and `CCC(=O)N1CCCc2ccccc21`, with “inactive”. Then `CC(=O)C1C(c2cccc(Oc3ccccc3)c2)NC(=O)NC1(O)C(F)(F)F` (centres undefined), with “inactive”; and `Cc1cccc(C(=O)Nc2ccc(C(=O)/C=C/c3cccs3)cc2)c1`, with -10.5 (active); and `c1ccc(-c2ccccc2OCCN2CCCCC2)cc1`, with “inactive”. The value for `Cc1onc(C(=O)NN)c1C(=O)N1CCN(C(c2ccccc2)c2ccccc2)CC1` was “inactive”.

As to `CCC(C(=O)OC)n1cnc2scc(-c3ccc(C)cc3)c2c1=O` (centres undefined), the B-score entry was “inactive”. Then `CCc1ccccc1NC(=O)[C@@H]1CCC(=O)N1C1OC(=O)c2c1ccc(OC)c2OC` (some centres undefined), with -8.3 (active); and `COc1cccc(C(=O)N2CCCC(CCC(=O)NCc3ccc(F)c(F)c3)C2)c1` (centres undefined), with “inactive”.

For the compound `Cc1cc(C)cc(C(=O)N2CCN=C2SCc2ccc([N+](=O)[O-])cc2)c1`, the B-score was -8.97 (active). Regarding `N/C(Cc1ccc([N+](=O)[O-])cc1)=N\OC(=O)COc1ccc2ccccc2c1`, the B-score was -7.23 (active). Regarding `CCC(Oc1ccccc1C)C(=O)Nc1ccc(S(=O)(=O)Nc2cc(C)on2)cc1` (centres undefined), the B-score result was “inactive”. Then `COc1ccc(-c2csc3ncnc(N4CCN(S(=O)(=O)c5cccc(F)c5)CC4)c23)cc1`, with -7.35 (active); and `CCCOc1ccc(Cn2ccnc2)cc1[N+](=O)[O-]`, with “inactive”; and `CCc1cccc(CC)c1NC(=O)COc1ccccc1C(=O)c1cc(C#N)c(=O)n(C2CCCCC2)c1`, with “inactive”. Then `CNC(=O)c1[nH]cnc1C(=O)N[C@@H](CC(C)C)C(=O)OCc1ccccc1`, with “inactive”; and `CC1CN(/C=C/C(=O)C(F)(F)F)CC(C)O1` (centres undefined), with “inactive”; and `Cc1ccc(NC(=O)c2sccc2C)cc1[N+](=O)[O-]`, with “inactive”. The value for `COc1cccc(/C=N/NC(=O)c2[nH]nc3c2CCc2ccccc2-3)c1O` was “inactive”; that for `CC(NCc1nc2ccccc2n1C)C12CC3CC(CC(C3)C1)C2` (centres undefined) was “inactive”; that for `O=C(Cc1ccc(F)cc1)N1CCN=C1SCc1cccc([N+](=O)[O-])c1` was “inactive”.

With `CCS(=O)(=O)C1=NSC2=NC(=O)/C(=C\c3cc(C)n(-c4cccc(OC)c4)c3C)C(=N)N21`, the B-score was -7.01 (active). Turning to `O=C1NCC(=O)N(Cc2ccccc2)/C1=C/c1ccccc1`, the B-score entry was “inactive”. Then `COc1cccc(NC(=O)Cn2cnc3sc(C)c(S(=O)(=O)N4CCN(C)CC4)c3c2=O)c1`, with “inactive”. Then `CCOC(=O)COc1ccc([N+](=O)[O-])cc1`, with “inactive”; and `CC1(C)CC(=O)C=C(N2CCOCC2)C1`, with “inactive”; and `Cc1ccc(CNC(=O)Cn2cnc(S(=O)(=O)N3CCCCC3)c2)o1`, with “inactive”. The value for `Cc1cc(C)cc(NS(=O)(=O)c2ccc(Oc3ncc(C(F)(F)F)cc3Cl)cc2)c1` was -8.23 (active); that for `COc1ccc(-c2nn(-c3ccccc3)cc2/C=C2/SC(=S)N(CCCC(=O)O)C2=O)c(C)c1` was “inactive”; that for `Cc1cc(/C=C2/C(=N)N3C(=NC2=O)SN=C3S(C)(=O)=O)c(C)n1-c1ccccc1` was “inactive”. As to `CCc1ccc(N2CC(O)=C(c3nc4ccccc4c(=O)[nH]3)C2=N)cc1`, the B-score result is “inactive”. The value for `CC1CC(C)CN(CC(=O)N2c3ccccc3CCc3ccccc32)C1` (centres undefined) was “inactive”; that for `CC(C)N1C(=O)N(c2ccccc2)C(C)(O)CC1(C)C` (centres undefined) was “inactive”. The value for `Cc1ccccc1C(OCCN(C)C)C1CCCCC1` (centres undefined) was -8.62 (active); that for `Cc1ccccc1-n1nc(SCC(=O)O)sc1=S` was “inactive”. The value for `O=C(N/N=C/c1ccc(O)c(O)c1)C1c2ccccc2Oc2ccccc21` was “inactive”; that for `O=C(NCCc1ccccn1)c1cc(C(=O)C2CCCCC2)c[nH]1` was “inactive”; that for `O=C(CN1C(=O)c2cccnc2Oc2ccc(Cl)cc21)NCCc1ccccc1` was “inactive”.

As to `CCN(CC)C(=O)COc1coc(CN2CCN(Cc3ccccc3)CC2)cc1=O`, the B-score result is “inactive”. The value for `COc1cccc2sc(N(CCCN(C)C)C(=O)C(c3ccccc3)c3ccccc3)nc12` was “inactive”; that for `CC(C)CNC(=S)NNC(=O)c1ccccc1OC(F)F` was “inactive”. Regarding `COc1ccc(-c2csc3ncnc(N4CCN(S(=O)(=O)c5ccccc5C#N)CC4)c23)cc1`, the B-score entry is “inactive”. Regarding `CCCCN1C(=O)/C(=C/C=C2/C=Cc3ccccc3N2CC)SC1=S`, the B-score entry was “inactive”. The value for `O=C(Cn1ncc(N2CCCC2)c(Br)c1=O)c1ccc(Cl)cc1` was “inactive”; that for `Cc1ccc(-n2[nH]c(C)c(/C=N/N3C(=O)c4cccc5cccc(c45)C3=O)c2=O)cc1` was -9.28 (active); that for `CCCCCN(C(=O)NC(=O)Nc1ccccc1OC)S(C)(=O)=O` was “inactive”.

As to `COc1ccc2c(c1)C(NS(=O)(=O)OCC(Cl)(Cl)Cl)CCC2` (centres undefined), the B-score entry is “inactive”. Then `CCC(CC)COC(=O)C1=C(C)NC(=O)NC1c1ccc([N+](=O)[O-])cc1` (centres undefined), with “inactive”. `O=C1Nc2ccc(Br)cc2/C1=N/N=C/C1=C(N2CCOCC2)C(=C\c2ccccc2)/CC1`: the B-score result was “inactive”. The value for `Cc1oc(C(N)=O)cc1COc1ccc(C(N)=O)cc1` was “inactive”; that for `CC(=O)N1CCN(c2ccccc2NC(=S)NC(=O)c2cc3ccccc3o2)CC1` was -6.98 (active). The value for `CC1=C(C(=O)OC2CCCCC2)C(c2cccnc2)n2ncnc2N1` (centres undefined) was “inactive”; that for `COc1cccc(CNC(=O)CCC2CCCN(C(=O)c3ccc(F)c(Cl)c3)C2)c1` (centres undefined) was “inactive”; that for `Cc1cccc(C(C)C)c1NC(=O)COC(=O)C1CC(=O)N(Cc2ccccc2)C1` (centres undefined) was “inactive”. Regarding `CCC1CCc2c(sc(NC(C)=O)c2C#N)C1` (centres undefined), the B-score result is “inactive”. The value for `CCOc1cccc(NC(=O)Cn2nc(-c3ccc4c(c3)OCCO4)ccc2=O)c1` was “inactive”; that for `COC(=O)c1sc(-c2ccc(C(C)(C)C)cc2)cc1NC(=O)/C=C/C(=O)O` was -8.52 (active); that for `O=C(NC(=O)c1cc(OCC(F)(F)F)ccc1OCC(F)(F)F)Nc1ccccc1` was “inactive”. The value for `CCCCOc1ccc(C(C)(O)CCN2CCOCC2)cc1` (centres undefined) was “inactive”; that for `C=CCNC(=O)c1ccccc1SCc1c(C)noc1C` was “inactive”; that for `Cc1ccc(C)c(N2CCN(C(=O)CCCn3c(=O)c4cccn4c4cccnc43)CC2)c1` was -7.65 (active).

Turning to `C#CC(CCN1CCCCC1)(OC)c1ccccc1` (centres undefined), the B-score was -8.27 (active).

Take `Cc1nn(C)cc1N1C(=O)c2cccc3c(N)ccc(c23)C1=O`: the B-score is -8.92 (active). Then `CC(NS(=O)(=O)c1ccc(OCC(=O)N2CCCC2)cc1)c1ccccc1` (centres undefined), with “inactive”; and `Cc1cc(C)c2nc(-c3ccco3)cc(C(=O)O)c2c1`, with “inactive”; and `Cc1cccc(C(=O)Nc2ccc(C(=O)N/N=C/c3cccc(C)n3)cc2)c1`, with “inactive”.

On to `CNC(=O)c1ccsc1NC(=O)c1ccc(S(=O)(=O)N2CCOCC2)cc1`, for which the B-score result was “inactive”. The value for `COc1ccc(C(=O)Oc2ccc(-c3nnco3)cc2)cc1S(=O)(=O)N1CCOCC1` was “inactive”; that for `COc1ccc(-c2cc(C(=O)N(C)Cc3ccc(OC)c(OC)c3OC)c3ccccc3n2)cc1OC` was -8.8 (active).
